Data taken from ChEMBL document CHEMBL1146073, “A pyridazine series of alpha2/alpha3 subtype selective GABA A agonists for the treatment of anxiety” (J Med Chem, 2006).

Columns and labels:
[1] = Stability in rat assessed as liver microsomal turnover; type: ADME, Microsome; conditions: liver microsomes, read-out: Stability
How it was run: (§1)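 Test compound at 1 µM, with diazepam as control, incubated 0.25 h with pooled liver microsomes at 0.5 mg/mL protein. Compound remaining quantified by LC/MS/MS. Turnover is the mean of three determinations.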

[2] = target: T1, GABA-A receptor; alpha-5/beta-3/gamma-2 (Homo sapiens, UniProt P18507+P28472+P31644); assay: Displacement of [3H]Ro-151788 from recombinant human GABA-Aalpha5 receptor plus beta3gamma2; type: protein-complex assay
T1 sequence (P18507 whole entry): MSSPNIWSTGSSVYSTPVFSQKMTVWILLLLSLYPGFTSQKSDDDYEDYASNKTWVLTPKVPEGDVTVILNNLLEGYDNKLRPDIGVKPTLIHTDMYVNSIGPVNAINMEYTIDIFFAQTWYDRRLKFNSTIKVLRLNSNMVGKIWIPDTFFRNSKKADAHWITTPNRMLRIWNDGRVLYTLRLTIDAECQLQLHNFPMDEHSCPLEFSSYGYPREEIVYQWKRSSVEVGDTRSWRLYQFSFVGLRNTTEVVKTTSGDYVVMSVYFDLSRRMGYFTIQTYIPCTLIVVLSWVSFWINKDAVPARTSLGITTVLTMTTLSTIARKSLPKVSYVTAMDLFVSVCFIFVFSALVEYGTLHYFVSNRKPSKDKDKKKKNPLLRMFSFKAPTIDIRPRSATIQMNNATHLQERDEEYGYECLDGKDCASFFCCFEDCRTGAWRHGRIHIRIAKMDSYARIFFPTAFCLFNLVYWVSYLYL
T1 sequence (P28472 whole entry): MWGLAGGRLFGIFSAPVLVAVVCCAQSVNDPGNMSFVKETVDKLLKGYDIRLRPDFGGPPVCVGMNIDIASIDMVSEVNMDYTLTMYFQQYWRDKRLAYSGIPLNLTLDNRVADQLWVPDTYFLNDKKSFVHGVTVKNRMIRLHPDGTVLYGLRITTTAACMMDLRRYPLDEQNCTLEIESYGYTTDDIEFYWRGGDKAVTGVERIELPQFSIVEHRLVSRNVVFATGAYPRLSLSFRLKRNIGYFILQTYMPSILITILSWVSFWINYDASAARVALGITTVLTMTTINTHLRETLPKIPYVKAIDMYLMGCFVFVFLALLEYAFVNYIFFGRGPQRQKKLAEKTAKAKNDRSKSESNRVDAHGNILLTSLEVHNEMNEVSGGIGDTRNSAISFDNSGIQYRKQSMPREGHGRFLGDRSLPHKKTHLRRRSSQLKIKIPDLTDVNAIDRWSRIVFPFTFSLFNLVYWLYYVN
T1 sequence (P31644 whole entry): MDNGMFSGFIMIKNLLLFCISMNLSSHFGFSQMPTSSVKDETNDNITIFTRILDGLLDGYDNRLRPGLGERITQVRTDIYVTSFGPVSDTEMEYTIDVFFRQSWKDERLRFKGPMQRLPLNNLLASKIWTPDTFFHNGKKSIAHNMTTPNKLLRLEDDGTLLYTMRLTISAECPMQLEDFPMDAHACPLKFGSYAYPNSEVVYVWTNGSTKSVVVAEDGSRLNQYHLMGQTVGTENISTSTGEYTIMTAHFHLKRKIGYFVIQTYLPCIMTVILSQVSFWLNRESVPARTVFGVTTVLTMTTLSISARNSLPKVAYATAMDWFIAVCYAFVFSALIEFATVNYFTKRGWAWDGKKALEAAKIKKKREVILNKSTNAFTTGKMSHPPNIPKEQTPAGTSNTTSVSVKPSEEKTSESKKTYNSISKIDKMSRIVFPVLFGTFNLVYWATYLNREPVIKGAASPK
How it was run: (§2)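 Benzodiazepine-site binding on stably transfected αxβ3γ2 receptors (x = 1, 2, 3 or 5). Inhibition curves run with [3H]Ro15-1788 at roughly twice its Kd. Ki derived by Cheng-Prusoff equation. Mean of three to six determinations.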

[3] = target: T2, GABA-A receptor; alpha-5/beta-3/gamma-2 (Homo sapiens) (UniProt P18507+P28472+P31644); assay: Efficacy against recombinant human GABA-Aalpha5 plus beta-3-gamma-2 expressed in L(tk-) cells by whole cell patch clamp method relative to chlordiazepoxide; type: functional, cell-based
How it was run: (§3)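 Whole-cell patch clamp on αxβ3γ2 receptors stably expressed in L(tk-) cells, measuring the effect on current evoked by an EC20-equivalent of GABA. Reported relative to full agonist chlordiazepoxide (=1.0), or as direct percent modulation of the EC20 control, with inverse agonism given as percent. Mean of at least four independent experiments.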

[4] = target: T3, GABA-A receptor; alpha-3/beta-3/gamma-2 (Homo sapiens, UniProt P18507+P28472+P34903); assay: Displacement of [3H]Ro-151788 from recombinant human GABA-Aalpha3 receptor plus beta3gamma2; type: protein-complex assay; how it was run: as §2
T3 sequence (P18507 whole entry): T1 sequence (P18507 whole entry)
T3 sequence (P28472 whole entry): T1 sequence (P28472 whole entry)
T3 sequence (P34903 whole entry): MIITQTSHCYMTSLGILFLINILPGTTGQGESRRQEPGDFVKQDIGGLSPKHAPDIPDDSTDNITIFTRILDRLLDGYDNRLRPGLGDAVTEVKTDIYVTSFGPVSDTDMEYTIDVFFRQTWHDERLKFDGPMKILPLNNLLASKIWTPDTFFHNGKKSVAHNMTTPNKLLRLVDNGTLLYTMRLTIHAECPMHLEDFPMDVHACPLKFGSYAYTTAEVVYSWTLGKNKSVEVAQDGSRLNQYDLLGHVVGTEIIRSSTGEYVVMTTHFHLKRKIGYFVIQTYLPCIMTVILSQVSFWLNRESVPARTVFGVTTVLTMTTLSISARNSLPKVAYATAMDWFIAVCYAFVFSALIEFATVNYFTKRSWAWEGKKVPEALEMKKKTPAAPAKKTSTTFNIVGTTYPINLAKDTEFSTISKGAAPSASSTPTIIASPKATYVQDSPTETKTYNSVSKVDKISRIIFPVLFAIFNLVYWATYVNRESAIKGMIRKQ

[5] = target: GABA-A receptor; alpha-3/beta-3/gamma-2 (Homo sapiens) (UniProt P18507+P28472+P34903); assay: Efficacy against recombinant human GABA-Aalpha3 plus beta-3-gamma-2 expressed in L(tk-) cells by whole cell patch clamp method relative to chlordiazepoxide; type: functional, cell-based; how it was run: as §3
[6] = target: T4, GABA-A receptor; alpha-1/beta-3/gamma-2 (Homo sapiens, UniProt P14867+P18507+P28472); assay: Displacement of [3H]Ro-151788 from recombinant human GABA-Aalpha1 receptor plus beta3gamma2; type: protein-complex assay; how it was run: as §2
T4 sequence (P14867 whole entry): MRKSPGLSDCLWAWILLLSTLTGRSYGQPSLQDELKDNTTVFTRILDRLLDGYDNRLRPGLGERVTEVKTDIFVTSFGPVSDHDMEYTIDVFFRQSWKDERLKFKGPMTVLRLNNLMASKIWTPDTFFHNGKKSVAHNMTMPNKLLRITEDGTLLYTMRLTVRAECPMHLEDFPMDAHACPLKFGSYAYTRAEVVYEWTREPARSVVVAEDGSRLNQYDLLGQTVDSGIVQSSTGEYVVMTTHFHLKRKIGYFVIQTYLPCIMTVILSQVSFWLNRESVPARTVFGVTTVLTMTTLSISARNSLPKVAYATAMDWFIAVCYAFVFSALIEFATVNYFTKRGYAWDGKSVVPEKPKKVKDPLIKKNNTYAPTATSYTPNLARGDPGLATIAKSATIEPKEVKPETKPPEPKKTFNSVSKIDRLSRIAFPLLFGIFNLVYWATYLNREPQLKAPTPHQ
T4 sequence (P18507 whole entry): T1 sequence (P18507 whole entry)
T4 sequence (P28472 whole entry): T1 sequence (P28472 whole entry)

[7] = Stability in human assessed as liver microsomal turnover; type: ADME, Microsome; conditions: liver microsomes, read-out: Stability; how it was run: as §1
[8] = target: T5, GABA-A receptor; alpha-1/beta-3/gamma-2 (Homo sapiens) (UniProt P14867+P18507+P28472); assay: Efficacy against recombinant human GABA-Aalpha1 plus beta-3-gamma-2 expressed in L(tk-) cells by whole cell patch clamp method; type: functional, cell-based; how it was run: as §3
[9] = target: GABA-A receptor; anion channel (Rattus norvegicus) (UniProt O09028+P15431+P18506+P18508+P19969+P20236+P23574+P23576+P28471+P28473+P30191+P62813+P63079+P63138+Q91ZM7+Q9ES14); assay: Receptor occupancy in vivo by displacement of [3H]Ro 15-1788 binding from GABA-A receptor in rat, po; type: functional, organism-based
How it was run: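 Rat in vivo occupancy measured by [3H]Ro 15-1788 binding after oral dosing. Rats taken as a subgroup after the plus-maze trial, i.e. 30 min post-dose or later. ED50 derived from dose-dependent occupancy. Mean ± SEM, n = 5-10/group.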

[10] = Stability in dog assessed as liver microsomal turnover; type: ADME, Canis lupus familiaris; conditions: liver microsomes, read-out: Stability; how it was run: as §1
[11] = target: T5, GABA-A receptor; alpha-1/beta-3/gamma-2 (Homo sapiens); assay: Efficacy against recombinant human GABA-Aalpha1 plus beta-3-gamma-2 expressed in L(tk-) cells by whole cell patch clamp method relative to chlordiazepoxide; type: functional, cell-based; how it was run: as §3
[12] = Oral bioavailability in rat; type: ADME, organism-based; conditions: in vivo
How it was run: (§4)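 Pharmacokinetics from six animals per species: three dosed iv and three dosed po.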

[13] = Plasma clearance in rat; type: ADME, organism-based; how it was run: as §4
[14] = target: GABA-A receptor; alpha-2/beta-3/gamma-2 (Homo sapiens) (UniProt P18507+P28472+P47869); assay: Efficacy against recombinant human GABA-Aalpha2 plus beta-3-gamma-2 expressed in L(tk-) cells by whole cell patch clamp method relative to chlordiazepoxide; type: functional, cell-based; how it was run: as §3
[15] = target: T2, GABA-A receptor; alpha-5/beta-3/gamma-2 (Homo sapiens); assay: Efficacy against recombinant human GABA-Aalpha5 plus beta-3-gamma-2 expressed in L(tk-) cells by whole cell patch clamp method; type: functional, cell-based; how it was run: as §3
[16] = Half life in rat; type: ADME, organism-based; conditions: in vivo; how it was run: as §4

Row | Compound | metabolised [1] | Ki [2] | Efficacy [3] | Ki [4] | Efficacy [5] | Ki [6] | metabolised [7] | Efficacy [8] | Activity [9] | Occ50 [9] | metabolised [10] | Efficacy [11] | bioavailability [12] | clearance [13] | Efficacy [14] | Efficacy [15] | half-life [16]
1 | Fc1cnc(-c2cc(-c3cnnc(-c4ncccc4F)c3)ccc2F)c(F)c1 | < 5% | 3.2 nM | 0.14 | 1.7 nM | 0.17 | 0.4 nM | < 5% | -26% | < 0.2 mg/kg |  |  |  |  |  |  |  | 
2 | Fc1ccc(-c2cnnc(-c3c(F)cncc3F)c2)cc1-c1ncccc1F | 9% | 3 nM |  | 3.2 nM | 0.39 | 0.8 nM | 9% | -7% |  | < 0.2 mg/kg | 9% |  |  |  |  |  | 
3 | Fc1ccc(-c2cnnc(-c3c(F)cccc3F)c2)cc1-c1ncccc1F | 19% | 0.3 nM |  | 0.4 nM | 0.24 | 0.1 nM | 13% | -5% |  |  | 24% |  |  |  |  |  | 
4 | Fc1cnc(-c2cc(-c3cnnc(-c4ccncc4F)c3)ccc2F)c(F)c1 | 23% | 5.6 nM |  | 8.2 nM | 0.41 | 3.5 nM | < 5% | -7% |  | 15.3 mg/kg |  |  |  |  |  |  | 
5 | Fc1ccc(-c2cc(-c3ccc(F)c(-c4ncc(F)cc4F)c3)cnn2)c(F)c1 | 13% | 1.4 nM |  | 3.1 nM | 0.42 |  | < 5% |  |  | 4.6 mg/kg | 18% | 0.07 |  |  |  |  | 
6 | Fc1ccccc1-c1cc(-c2ccc(F)c(-c3ncccc3F)c2)cnn1 | 11% | 0.5 nM |  | 0.9 nM | 0.31 |  |  |  |  |  | 34% | 0.11 |  |  |  |  | 
7 | Fc1ccc(-c2cc(-c3ccc(F)c(-c4ncc(F)cc4F)c3)cnn2)cc1 | 7% | 3.8 nM |  | 5.6 nM | 0.21 |  |  |  |  |  | 20% | 0.02 |  |  |  |  | 
8 | Fc1cnccc1-c1cc(-c2ccc(F)c(-c3ncccc3F)c2)cnn1 | 17% | 7.7 nM |  | 5.6 nM | 0.58 | 0.9 nM | 8% | -8% |  | 7.2 mg/kg | 8% |  | 5% | 91 mL/min/kg | 0.24 | -3% | 0.8 h
9 | Fc1ccc(-c2cnnc(-c3ncccc3F)c2)cc1-c1ncccc1F | 3% | 2.4 nM |  | 1.4 nM | 0.4 | 0.5 nM | 5% | -30% | 0.5 mg/kg |  | 2% |  |  |  |  |  | 
10 | Fc1cnc(-c2cc(-c3cnnc(-c4ccccc4F)c3)ccc2F)c(F)c1 | 22% | 0.7 nM |  | 1.7 nM | 0.4 |  | 8% | -20% |  | 3 mg/kg | 31% |  | 11% | 30 mL/min/kg | 0.2 | -20% | 2.2 h
